In paper PMC7429274 (ACS infectious diseases, 2020):
Primed or numbered codes have the meaning given here. Ends that are not written are not given here. FITC′ = fluorescein isothiocyanate label

Tests used:
[1] = system: P. aeruginosa-infected wounds; assay: In vivo optical imaging in mouse infected wound model; set-up: species or system female BALB/c athymic nude mice; conditions: 6 h post probe injection, p<0.0035, Fig. S7
Outline: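 Wounded mice (6 mm dorsal biopsies, 48 h recovery) had wounds inoculated with ~10⁷ cells of a 50:50 lux-tagged/TdTomato PAO1 mix or PBS. Cy5-labelled peptide probe (60 nmoles, tail vein) or PBS was injected 24 h later; groups n=4, 3, 2. Isoflurane-anaesthetised mice were imaged at 3, 6 and 18 h. Bioluminescence integration was 2 s; fluorescence excitation was 640 nm. ROI wound Cy5 was normalised to surrounding non-wound tissue.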

[2] = system: P. aeruginosa (strain PAO1); assay: Bacterial growth inhibition; format: cell-based, Pseudomonas aeruginosa; conditions: Fig. S3
Outline: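 PAO1 grown from overnight culture (diluted 1:100 in LB without NaCl) at 37°C, 5% CO₂, 200 rpm to mid-log (OD₆₀₀ 0.5), pelleted, resuspended in Mueller-Hinton broth to OD₆₀₀ 0.1 (~10⁷ CFU/mL). Serially diluted FITC-labelled peptide added in triplicate; gentamycin 10 μg/mL positive control, PBS mock. OD₆₀₀ read every 30 min for 16 h at 37°C, 5% CO₂. Background-corrected mean OD normalised to PBS wells, as percentage.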

[3] = system: flow cell-grown P. aeruginosa PAO1 biofilms; assay: Peptide labeling of flow-grown biofilms by CLSM; format: cell-based, Pseudomonas aeruginosa; conditions: 24 h flow cell biofilms; for Biofilm labeling (CLSM): 2 μM peptide in PBS, 1 h, room temperature; for Labeling pattern / localization within biofilms (CLSM): 2 μM peptide, single slice at mid-height
[4] = system: human primary neutrophils infected or not with PAO1-GFP+; assay: Human primary neutrophil infection model, imaging flow cytometry; format: cell-based
[5] = system: P. aeruginosa-infected wounds; assay: Ex vivo CLSM of sectioned wound tissue; format: in vivo, female BALB/c athymic nude mice; conditions: harvested after 18 h imaging
Outline: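 Two 6 mm full-thickness dorsal wounds per mouse, occlusive dressing, 48 h recovery. Wounds were then inoculated with 60 μL containing ~10⁷ cells of a 50:50 mix of lux-tagged and TdTomato PAO1, or mock-treated with PBS. Cy5-labelled peptide probe, 60 nmoles, was given by tail vein 24 h later. After the 18 h imaging point, mice were CO₂-euthanised. Wounds were DAPI-stained (1 μg/mL, 10 min), fixed in 4% PFA for 24 h, OCT cryosectioned and imaged by CLSM.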

[6] = system: P. aeruginosa aggregates (PAO1-mCherry) on A549 cells; assay: Epithelial cell infection model, CLSM colocalization with bacteria; format: cell-based, Pseudomonas aeruginosa; conditions: Cy5-labeled probes, Fig. S5
[7] = system: planktonic P. aeruginosa cells (PAO1, TdTomato); assay: Probe binding to planktonic cells by flow cytometry; format: cell-based, Pseudomonas aeruginosa; conditions: 10, 5 or 1 μM, 30 min, room temperature, Fig. S2
Outline: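 PAO1 with constitutive TdTomato plasmid was diluted 1:100 in LB without NaCl and grown 3 h at 37°C, 200 rpm, to mid-log. Cells were pelleted, resuspended in PBS at 10⁸ CFU/mL, labelled with FITC-peptide, washed, and fixed in 4% PFA for 20 min. 10,000 events per sample, gated on FSC/SSC and excluding low-TdTomato events. FITC MFI was normalised to autofluorescence. Two biological replicates, mean ± standard deviation.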

[8] = system: Human A549 type II alveolar epithelial cells; assay: Epithelial cell infection model, CLSM colocalization with epithelial cells; format: cell-based; conditions: uninfected A549 cells, Fig. S8
Outline: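 A549 cells seeded at 20,000/well in RPMI 1640 with 10% FBS and 100 U pen/strep for 3 days to ~70% confluency, then prelabelled with 1 μM cell tracker blue for 20 min at 37°C. Washed twice in warm PBS, stained with 2 μM FITC-labelled peptide for 1 h at 37°C, washed twice, fixed in 4% paraformaldehyde for 30 min. CLSM with 60x oil objective.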

“(4Iph)(f)LPNSNHIKQGL-Cy5^b [4Iphf-HN17-Cy5]” was tested, and the “Cy5 signal enhancement in infected wounds vs PBS-treated wounds” value [1] was “reached statistical significance compared to PBS-treated wounds”, the “Bactericidal effects against P. aeruginosa” value [2] was “no bactericidal effects” and the “Biofilm labeling (CLSM)” value [3] was “retained similar biofilm targeting properties”. The “Percentage of neutrophils that were Cy5+” value ([4]; each of the four populations) was “greater than 87%”, the “Colocalization between Cy5 and GFP (similarity feature)” value ([4]; every cell, all infected neutrophils regardless of morphology) was less than 0.2 and the “Percentage of neutrophils that were Cy5+” value ([4]; infected neutrophils with irregular morphology) was 99.8%. For the same substance, the “Percentage of neutrophils that were Cy5+” value ([4]; uninfected cells with normal morphology) was 87.8%, the “Cy5 fluorescence in sectioned wound tissue (CLSM)” value ([5]; infected wound) was “intense, multi-focal pockets” and the “Cy5 fluorescence in sectioned wound tissue (CLSM)” value ([5]; uninfected wound) was “minimal Cy5 fluorescence”. For the same substance, the “Targeting in the epithelial cell infection model (Cy5 probes)” value [6] was “biofilm specificity in the epithelial cell infection model”.
For “(4Iph)(f)LPNSNHIKQGL-FITC^b [4Iphf-HN17-FITC]”, the “Labeling of planktonic P. aeruginosa cells (FITC MFI, flow cytometry)” value [7] was “to a lesser degree than LG21-FITC and LL37-FITC”, the “Targeting of epithelial cells in the absence of infection” value (shortened to “Targeting of epithelial cells”) [8] was “did not target epithelial cells in the absence of infection” and the “Biofilm labeling (CLSM)” value [3] was “biofilm labeling was observed”. The “Labeling pattern / localization within biofilms (CLSM)” value [3] was “penetrated into biofilms”.
With “^aFITC-KRNQRMARYRRGT ({FITC′}-KRNQRMARYRRGT) [UBIsc-FITC, reference compound]” the “Labeling of planktonic P. aeruginosa cells (FITC MFI, flow cytometry)” value [7] was “minimal targeting of P. aeruginosa cells” and the “Biofilm labeling (CLSM)” value [3] was “failed to label biofilms”.
In the case of “^aFITC-LLGDFFRKSKEKIGKEFKRIVQRIKDFLRNLVPRTES [LL37-FITC, reference compound]”, the “Labeling of planktonic P. aeruginosa cells (FITC MFI, flow cytometry)” value [7] is reported as “greatest targeting of planktonic cells”, the “Biofilm labeling (CLSM)” value [3] is reported as “biofilm labeling was observed” and the “Labeling pattern / localization within biofilms (CLSM)” value [3] is reported as “localized to the periphery of biofilms”.
With “^aFITC-LLPIVGNLLKSLLGWKRKRFG [LG21-FITC]” the “Labeling of planktonic P. aeruginosa cells (FITC MFI, flow cytometry)” value [7] was “greatest targeting of planktonic cells”, the “Targeting of epithelial cells” value [8] was “did not target epithelial cells in the absence of infection” and the “Biofilm labeling (CLSM)” value [3] was “biofilm labeling was observed”. The “Labeling pattern / localization within biofilms (CLSM)” value [3] was “localized to the periphery of biofilms”.
For “^aFITC-TGRAKRRMQYNRR [UBI29-41-FITC, reference compound]”, the “Labeling of planktonic P. aeruginosa cells (FITC MFI, flow cytometry)” value [7] was “minimal targeting of P. aeruginosa cells” and the “Biofilm labeling (CLSM)” value [3] was “failed to label biofilms”.
“^aFITC-WPRRPWRR ({FITC′}-WPRRPWRR) [WR8-Pro-FITC]” was tested, and the “Labeling of planktonic P. aeruginosa cells (FITC MFI, flow cytometry)” value [7] was “minimal targeting of P. aeruginosa cells” and the “Biofilm labeling (CLSM)” value [3] was “complete lack of binding”.
With ^aFITC-WWKKWWKK [WK8-FITC] the “Labeling of planktonic P. aeruginosa cells (FITC MFI, flow cytometry)” value [7] was “to a lesser degree than LG21-FITC and LL37-FITC”, the “Targeting of epithelial cells” value [8] was “moderate targeting of these cells” and the “Biofilm labeling (CLSM)” value [3] was “biofilm labeling was observed”. The “Labeling pattern / localization within biofilms (CLSM)” value [3] was “penetrated into biofilms”.
For ^aFITC-WWRRWWR [WR8-FITC], the “Labeling of planktonic P. aeruginosa cells (FITC MFI, flow cytometry)” value [7] was “to a lesser degree than LG21-FITC and LL37-FITC”, the “Targeting of epithelial cells” value [8] was “moderate targeting of these cells” and the “Biofilm labeling (CLSM)” value [3] was “biofilm labeling was observed”. For the same substance, the “Labeling pattern / localization within biofilms (CLSM)” value [3] was “penetrated into biofilms”.
